From ChEMBL document CHEMBL4402601, “Discovery of a Silicon-Containing Pan-Genotype Hepatitis C Virus NS5A Inhibitor” (J Med Chem, 2020)

How the values were obtained:
[1] = system: Hepatitis C virus; experiment: Antiviral activity against Hepatitis C virus subtype 1a H77 subgenomic replicon expressing NS5A Q30K mutant infected in human HuH7 cells assessed as reduction in viral replication incubated for 3 days by luciferase reporter gene assay; type: functional, organism-based, Hepacivirus hominis; details: subtype 1a H77, Huh-7, 72 h
In short: (§1)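 NS5A resistance-associated variants introduced into GT1a-H77 or GT1b-Con1 replicons. In transient assays, each variant replicon was electroporated into a Huh-7-derived cell line. Inhibition measured as drop in luciferase signal. Percent inhibition computed per concentration; EC50 from 4-parameter logistic nonlinear fit. Fold resistance is variant EC50 relative to the matching reference replicon.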

[2] = Half life in dog at 5 mg/kg, po by UPLC-MS/MS analysis; type: ADME, organism-based, Canis lupus familiaris; details: in vivo
[3] = system: Hepatitis C virus; experiment: Antiviral activity against Hepatitis C virus subtype 1a H77 subgenomic replicon expressing NS5A Y93C mutant infected in human HuH7 cells assessed as reduction in viral replication incubated for 3 days by luciferase reporter gene assay; type: functional, organism-based, Hepacivirus hominis; details: subtype 1a H77, Huh-7, 72 h; in short: as §1
[4] = system: Hepatitis C virus; experiment: Antiviral activity against Hepatitis C virus subtype 1a H77 subgenomic replicon expressing NS5A L31M mutant infected in human HuH7 cells assessed as reduction in viral replication incubated for 3 days by luciferase reporter gene assay; type: functional, organism-based, Hepacivirus hominis; details: subtype 1a H77, Huh-7, 72 h; in short: as §1
[5] = Drug distribution in rat liver at 10 mg/kg, po incubated for 0.5 hrs by UPLC-MS/MS analysis; type: ADME, organism-based; details: read-out: Drug uptake
In short: (§2)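 Oral dosing in mice and rats; compound measured in plasma and liver by UPLC-MS/MS at each time point, n = 3 (mean ± SD). LPR is mean liver concentration divided by mean plasma concentration.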

[6] = Drug distribution in rat plasma at 10 mg/kg, po incubated for 3 hrs by UPLC-MS/MS analysis; type: ADME, organism-based; in short: as §2
[7] = Drug distribution in rat plasma at 10 mg/kg, po incubated for 0.5 hrs by UPLC-MS/MS analysis; type: ADME, organism-based; in short: as §2
[8] = system: Hepatitis C virus; experiment: Resistance index, ratio of EC50 for Hepatitis C virus subtype 1b Con1 subgenomic replicon expressing NS5A L31W mutant infected in human HuH7 cells to EC50 for Hepatitis C virus subtype 1b Con1 subgenomic replicon expressing NS5A infected in human HuH7 cells; type: functional, Hepacivirus hominis
[9] = system: Hepatitis C virus; experiment: Antiviral activity against Hepatitis C virus subtype 6a subgenomic replicon expressing NS5A infected in human HuH7 cells assessed as reduction in viral replication incubated for 3 days by luciferase reporter gene assay; type: functional, organism-based, Hepacivirus hominis; details: Huh-7, 72 h
In short: (§3)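 HCV replicon cell assay; inhibition of replication read as decrease in luciferase signal. Percent inhibition computed at each compound concentration; EC50 (pM) from nonlinear regression fit to a 4-parameter logistic equation. Values are means of triplicate wells, with each experiment run at least twice.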

[10] = system: Hepatitis C virus; experiment: Antiviral activity against Hepatitis C virus subtype 3a subgenomic replicon expressing NS5A infected in human HuH7 cells assessed as reduction in viral replication incubated for 3 days by luciferase reporter gene assay; type: functional, organism-based, Hepacivirus hominis; details: Huh-7, 72 h; in short: as §3
[11] = system: Hepatitis C virus; experiment: Antiviral activity against Hepatitis C virus subtype 1b Con1 replicon expressing NS5A P32L mutant infected in human HuH7 cells assessed as reduction in viral replication incubated for 3 days by luciferase reporter gene assay; type: functional, organism-based, Hepacivirus hominis; details: subtype 1b Con1, Huh-7, 72 h; in short: as §1
[12] = system: Hepatitis C virus; experiment: Resistance index, ratio of EC50 for Hepatitis C virus subtype 1a H77 subgenomic replicon expressing NS5A Q30K mutant infected in human HuH7 cells to EC50 for Hepatitis C virus subtype 1a H77 subgenomic replicon expressing NS5A infected in human HuH7 cells; type: functional, Hepacivirus hominis
[13] = Tmax in dog at 5 mg/kg, po by UPLC-MS/MS analysis; type: ADME, organism-based, Canis lupus familiaris; details: in vivo
[14] = Ratio of drug distribution in rat liver to drug distribution in rat plasma measured after 8 hrs by UPLC-MS/MS analysis; type: ADME, cell-free; in short: as §2
[15] = AUClast in mouse at 10 mg/kg, po by UPLC-MS/MS analysis; type: ADME, organism-based; details: in vivo
In short: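 Overnight-fasted mice given a single 10 mg/kg oral dose in 2:2:96 (v/v) alcohol : Tween 80 : glucose injection. Plasma levels by UPLC-MS/MS. Bioavailability derived against a 2 mg/kg iv arm using the same formulation diluted 2.5 times with 10% glucose injection.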

[16] = system: Hepatitis C virus; experiment: Antiviral activity against Hepatitis C virus subtype 1a H77 subgenomic replicon expressing NS5A M28T mutant infected in human HuH7 cells assessed as reduction in viral replication incubated for 3 days by luciferase reporter gene assay; type: functional, organism-based, Hepacivirus hominis; details: subtype 1a H77, Huh-7, 72 h; in short: as §1

With `COC(=O)N[C@H](C(=O)N1CCC[C@H]1C(=O)Nc1ccc([C@@H]2CC[C@@H](c3ccc(NC(=O)[C@@H]4CCCN4C(=O)[C@@H](NC(=O)OC)[C@@H](C)OC)cc3)N2c2cc(F)c(N3CC[Si](C)(C)CC3)c(F)c2)cc1)[C@@H](C)OC` the EC50 [1] was 0.0375 nM, the half-life [2] was 21.2 h and the EC50 [3] was > 0.25 nM. The EC50 [4] was 0.0122 nM, the concentration at 0.5 h [5] was 359 ng/g and the concentration at 3 h [6] was 45.2 ng/mL. For the same molecule, the concentration at 0.5 h [7] was 40.9 ng/mL, the “Ratio EC50” value [8] was 11.4 and the EC50 [9] was 0.017 nM. The EC50 [10] was 0.003 nM, the EC50 [11] was 0.00164 nM and the “Ratio EC50” value [12] was 30.5. The Tmax [13] was 5.3 h, the Kp at 8 h [14] was 10.7 and the AUClast [15] was 6446 ng/hr.ml. It also gave an EC50 [16] of 0.00237 nM.
